Experimental data reported in ChEMBL document CHEMBL3407339, “A novel series of thiazolyl-pyrazoline derivatives: synthesis and evaluation of antifungal activity, cytotoxicity and genotoxicity” (Eur J Med Chem, 2015).
≈ marks a conversion by molar mass, not a printed value.

Columns and labels:
Nakaseomyces glabratus = test: Antifungal activity against Candida glabrata clinical isolate after 48 hrs by broth microdilution assay; assay type: functional
Summary of the method: (§1)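 Broth microdilution of DMSO stocks serially diluted in sterile water (4 to 0.0039 mg/mL). Yeasts grown on SDA at 37 °C for 24 h, suspended in double-strength PDB at 10⁵ spores/mL. Incubated at 37 °C for 48 h, then sprayed with 0.5% aqueous TTC. MIC = lowest concentration inhibiting visible growth. Ketoconazole reference.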

Candida albicans = test: Antifungal activity against Candida albicans ATCC 90028 after 48 hrs by broth microdilution assay; assay type: functional; details: ATCC 90028, 48 h; summary of the method: as §1
Candida tropicalis = test: Antifungal activity against Candida tropicalis NRLL Y 12968 after 48 hrs by broth microdilution assay; assay type: functional; details: NRLL Y 12968, 48 h; summary of the method: as §1
Pichia kudriavzevii = test: Antifungal activity against Candida krusei NRLL Y 7179 after 48 hrs by broth microdilution assay; assay type: functional; details: NRLL Y 7179, 48 h; summary of the method: as §1
[Candida] zeylanoides = Antifungal activity against Candida zeylanoides NRLL Y 1774 after 48 hrs by broth microdilution assay; assay type: functional; details: Dujonia zeylanoides, NRLL Y 1774, 48 h; summary of the method: as §1
Candida parapsilosis = test: Antifungal activity against Candida parapsilosis NRLL Y 12696 after 48 hrs by broth microdilution assay; assay type: functional; details: Lodderomyces parapsilosis, NRLL Y 12696, 48 h; summary of the method: as §1
Aspergillus flavus = test: Antifungal activity against Aspergillus flavus NRRL 980 after 72 hrs by broth microdilution assay; assay type: functional; details: NRRL 980, 72 h
Summary of the method: (§2)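 Compounds dissolved in DMSO, diluted in sterile distilled water from 4 to 0.0039 mg/mL. Molds grown on PDA at 25 °C for 5 days, suspended in double-strength PDB at 10⁵ spores/mL. Incubated at 25 °C for 72 h; mycelial growth read under stereo microscope. MIC = lowest concentration inhibiting visible growth. Ketoconazole reference.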

Aspergillus niger = test: Antifungal activity against Aspergillus niger ATCC 1094 after 72 hrs by broth microdilution assay; assay type: functional; details: ATCC 1094, 72 h; summary of the method: as §2
Aspergillus parasiticus = test: Antifungal activity against Aspergillus parasiticus NRRL 465 after 72 hrs by broth microdilution assay; assay type: functional; details: NRRL 465, 72 h; summary of the method: as §2
Fusarium solani = test: Antifungal activity against Fusarium solani NRRL 13414 after 72 hrs by broth microdilution assay; assay type: functional; details: NRRL 13414, 72 h; summary of the method: as §2
Salmonella typhimurium [1] = test: Mutagenicity in Salmonella typhimurium TA98 at 0.156 mg/ml after 48 hrs by AMES MPF assay in presence of Sprague-Dawley rat liver microsomal S9 fraction relative to baseline; assay type: toxicity, organism-based; details: salmonella enterica subsp. enterica serovar typhimurium
Summary of the method: (§3)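 Ames MPF fluctuation test with TA98/TA100. Overnight cultures (37 °C, 14–16 h) mixed with exposure medium; ±Aroclor-1254-induced rat liver S9 (final 4.5% v/v). Compounds in DMSO, 0.156–5 mg/mL. 90 min exposure at 37 °C, then indicator medium; 48 wells per concentration, 48 h at 37 °C, in triplicate. Yellow wells counted; fold induction over baseline (mean + 1 SD of zero-dose control).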

Salmonella typhimurium [2] = test: Mutagenicity in Salmonella typhimurium TA98 at 0.3125 mg/ml after 48 hrs by AMES MPF assay in presence of Sprague-Dawley rat liver microsomal S9 fraction relative to baseline; assay type: toxicity, organism-based; details: salmonella enterica subsp. enterica serovar typhimurium; summary of the method: as §3
Salmonella typhimurium [3] = test: Mutagenicity in Salmonella typhimurium TA98 at 0.625 mg/ml after 48 hrs by AMES MPF assay in presence of Sprague-Dawley rat liver microsomal S9 fraction relative to baseline; assay type: toxicity, organism-based; details: salmonella enterica subsp. enterica serovar typhimurium; summary of the method: as §3
Salmonella typhimurium [4] = test: Mutagenicity in Salmonella typhimurium TA98 at 1.25 mg/ml after 48 hrs by AMES MPF assay in presence of Sprague-Dawley rat liver microsomal S9 fraction relative to baseline; assay type: toxicity, organism-based; details: salmonella enterica subsp. enterica serovar typhimurium; summary of the method: as §3
Salmonella typhimurium [5] = test: Mutagenicity in Salmonella typhimurium TA98 at 2.5 mg/ml after 48 hrs by AMES MPF assay in presence of Sprague-Dawley rat liver microsomal S9 fraction relative to baseline; assay type: toxicity, organism-based; details: salmonella enterica subsp. enterica serovar typhimurium; summary of the method: as §3
Salmonella typhimurium [6] = test: Mutagenicity in Salmonella typhimurium TA98 at 5 mg/ml after 48 hrs by AMES MPF assay in presence of Sprague-Dawley rat liver microsomal S9 fraction relative to baseline; assay type: toxicity, organism-based; details: salmonella enterica subsp. enterica serovar typhimurium; summary of the method: as §3
Salmonella typhimurium [7] = test: Mutagenicity in Salmonella typhimurium TA98 at 0.156 mg/ml after 48 hrs by AMES MPF assay in absence of Sprague-Dawley rat liver microsomal S9 fraction relative to baseline; assay type: toxicity, organism-based; details: salmonella enterica subsp. enterica serovar typhimurium; summary of the method: as §3
Salmonella typhimurium [8] = test: Mutagenicity in Salmonella typhimurium TA98 at 0.3125 mg/ml after 48 hrs by AMES MPF assay in absence of Sprague-Dawley rat liver microsomal S9 fraction relative to baseline; assay type: toxicity, organism-based; details: salmonella enterica subsp. enterica serovar typhimurium; summary of the method: as §3
Salmonella typhimurium [9] = test: Mutagenicity in Salmonella typhimurium TA98 at 0.625 mg/ml after 48 hrs by AMES MPF assay in absence of Sprague-Dawley rat liver microsomal S9 fraction relative to baseline; assay type: toxicity, organism-based; details: salmonella enterica subsp. enterica serovar typhimurium; summary of the method: as §3
Salmonella typhimurium [10] = test: Mutagenicity in Salmonella typhimurium TA98 at 1.25 mg/ml after 48 hrs by AMES MPF assay in absence of Sprague-Dawley rat liver microsomal S9 fraction relative to baseline; assay type: toxicity, organism-based; details: salmonella enterica subsp. enterica serovar typhimurium; summary of the method: as §3
Salmonella typhimurium [11] = test: Mutagenicity in Salmonella typhimurium TA98 at 2.5 mg/ml after 48 hrs by AMES MPF assay in absence of Sprague-Dawley rat liver microsomal S9 fraction relative to baseline; assay type: toxicity, organism-based; details: salmonella enterica subsp. enterica serovar typhimurium; summary of the method: as §3
Salmonella typhimurium [12] = test: Mutagenicity in Salmonella typhimurium TA98 at 5 mg/ml after 48 hrs by AMES MPF assay in absence of Sprague-Dawley rat liver microsomal S9 fraction relative to baseline; assay type: toxicity, organism-based; details: salmonella enterica subsp. enterica serovar typhimurium; summary of the method: as §3
Salmonella typhimurium [13] = test: Mutagenicity in Salmonella typhimurium TA100 at 0.156 mg/ml after 48 hrs by AMES MPF assay in presence of Sprague-Dawley rat liver microsomal S9 fraction relative to baseline; assay type: toxicity, organism-based; details: salmonella enterica subsp. enterica serovar typhimurium; summary of the method: as §3
Salmonella typhimurium [14] = test: Mutagenicity in Salmonella typhimurium TA100 at 0.3125 mg/ml after 48 hrs by AMES MPF assay in presence of Sprague-Dawley rat liver microsomal S9 fraction relative to baseline; assay type: toxicity, organism-based; details: salmonella enterica subsp. enterica serovar typhimurium; summary of the method: as §3
Salmonella typhimurium [15] = test: Mutagenicity in Salmonella typhimurium TA100 at 0.625 mg/ml after 48 hrs by AMES MPF assay in presence of Sprague-Dawley rat liver microsomal S9 fraction relative to baseline; assay type: toxicity, organism-based; details: salmonella enterica subsp. enterica serovar typhimurium; summary of the method: as §3
Salmonella typhimurium [16] = test: Mutagenicity in Salmonella typhimurium TA100 at 1.25 mg/ml after 48 hrs by AMES MPF assay in presence of Sprague-Dawley rat liver microsomal S9 fraction relative to baseline; assay type: toxicity, organism-based; details: salmonella enterica subsp. enterica serovar typhimurium; summary of the method: as §3
Salmonella typhimurium [17] = test: Mutagenicity in Salmonella typhimurium TA100 at 2.5 mg/ml after 48 hrs by AMES MPF assay in presence of Sprague-Dawley rat liver microsomal S9 fraction relative to baseline; assay type: toxicity, organism-based; details: salmonella enterica subsp. enterica serovar typhimurium; summary of the method: as §3
Salmonella typhimurium [18] = test: Mutagenicity in Salmonella typhimurium TA100 at 5 mg/ml after 48 hrs by AMES MPF assay in presence of Sprague-Dawley rat liver microsomal S9 fraction relative to baseline; assay type: toxicity, organism-based; details: salmonella enterica subsp. enterica serovar typhimurium; summary of the method: as §3
Salmonella typhimurium [19] = test: Mutagenicity in Salmonella typhimurium TA100 at 0.156 mg/ml after 48 hrs by AMES MPF assay in absence of Sprague-Dawley rat liver microsomal S9 fraction relative to baseline; assay type: toxicity, organism-based; details: salmonella enterica subsp. enterica serovar typhimurium; summary of the method: as §3
Salmonella typhimurium [20] = test: Mutagenicity in Salmonella typhimurium TA100 at 0.3125 mg/ml after 48 hrs by AMES MPF assay in absence of Sprague-Dawley rat liver microsomal S9 fraction relative to baseline; assay type: toxicity, organism-based; details: salmonella enterica subsp. enterica serovar typhimurium; summary of the method: as §3
Salmonella typhimurium [21] = test: Mutagenicity in Salmonella typhimurium TA100 at 0.625 mg/ml after 48 hrs by AMES MPF assay in absence of Sprague-Dawley rat liver microsomal S9 fraction relative to baseline; assay type: toxicity, organism-based; details: salmonella enterica subsp. enterica serovar typhimurium; summary of the method: as §3
Salmonella typhimurium [22] = test: Mutagenicity in Salmonella typhimurium TA100 at 1.25 mg/ml after 48 hrs by AMES MPF assay in absence of Sprague-Dawley rat liver microsomal S9 fraction relative to baseline; assay type: toxicity, organism-based; details: salmonella enterica subsp. enterica serovar typhimurium; summary of the method: as §3
Salmonella typhimurium [23] = test: Mutagenicity in Salmonella typhimurium TA100 at 2.5 mg/ml after 48 hrs by AMES MPF assay in absence of Sprague-Dawley rat liver microsomal S9 fraction relative to baseline; assay type: toxicity, organism-based; details: salmonella enterica subsp. enterica serovar typhimurium; summary of the method: as §3
Salmonella typhimurium [24] = test: Mutagenicity in Salmonella typhimurium TA100 at 5 mg/ml after 48 hrs by AMES MPF assay in absence of Sprague-Dawley rat liver microsomal S9 fraction relative to baseline; assay type: toxicity, organism-based; details: salmonella enterica subsp. enterica serovar typhimurium; summary of the method: as §3
A549 = test: Antiproliferative activity against human A549 cells after 24 hrs by XTT assay; assay type: functional, cell-based; details: A549, 24 h
Summary of the method: (§4)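 A549 cells in RPMI and NIH/3T3 cells in DMEM, each with fetal calf serum, antibiotics and 7.5% NaHCO₃, at 37 °C, 5% CO₂. Seeded at 20,000 cells/well, 24 h, then compounds added in medium at 500–3.9 doses (final DMSO <0.1%) for 24 h. XTT read after 3 h at 480 nm (ref 680 nm). IC₅₀ by non-linear regression; triplicates; cisplatin control.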

[25] = Cytotoxicity against mouse NIH/3T3 cells after 24 hrs by XTT assay; assay type: cell-based; details: NIH3T3, 24 h; summary of the method: as §4

MIC (Nakaseomyces glabratus): 125 µg/mL (≈ 251 µM)
MIC (Candida albicans): 250 µg/mL (≈ 502 µM)
MIC (Candida tropicalis): 250 µg/mL (≈ 502 µM)
MIC (Pichia kudriavzevii): 250 µg/mL (≈ 502 µM)
MIC ([Candida] zeylanoides): 250 µg/mL (≈ 502 µM)
MIC (Candida parapsilosis): 250 µg/mL (≈ 502 µM)
MIC (Aspergillus flavus): 125 µg/mL (≈ 251 µM)
MIC (Aspergillus niger): 250 µg/mL (≈ 502 µM)
MIC (Aspergillus parasiticus): 250 µg/mL (≈ 502 µM)
MIC (Fusarium solani): 250 µg/mL (≈ 502 µM)
IC50 (A549): > 500 µg/mL
SMILES: Cc1ccc(C2=NN(c3nc(-c4ccc(S(C)(=O)=O)cc4)cs3)C(c3ccc(F)cc3)C2)s1 (stereo unspecified)
fold change (FC) (Salmonella typhimurium [1]): 0.41
fold change (FC) (Salmonella typhimurium [2]): 0.27
fold change (FC) (Salmonella typhimurium [3]): 1.63
fold change (FC) (Salmonella typhimurium [4]): 0.95
fold change (FC) (Salmonella typhimurium [5]): 1.36
fold change (FC) (Salmonella typhimurium [6]): 0.81
fold change (FC) (Salmonella typhimurium [7]): 0.67
fold change (FC) (Salmonella typhimurium [8]): 0.22
fold change (FC) (Salmonella typhimurium [9]): 0.44
fold change (FC) (Salmonella typhimurium [10]): 0.89
fold change (FC) (Salmonella typhimurium [11]): 0.67
fold change (FC) (Salmonella typhimurium [12]): 0.89
fold change (FC) (Salmonella typhimurium [13]): 0.73
fold change (FC) (Salmonella typhimurium [14]): 0.73
fold change (FC) (Salmonella typhimurium [15]): 0.93
fold change (FC) (Salmonella typhimurium [16]): 0.8
fold change (FC) (Salmonella typhimurium [17]): 1.26
fold change (FC) (Salmonella typhimurium [18]): 0.93
fold change (FC) (Salmonella typhimurium [19]): 0.78
fold change (FC) (Salmonella typhimurium [20]): 1.04
fold change (FC) (Salmonella typhimurium [21]): 0.99
fold change (FC) (Salmonella typhimurium [22]): 0.52
fold change (FC) (Salmonella typhimurium [23]): 0.52
fold change (FC) (Salmonella typhimurium [24]): 1.09
IC50 [25]: 374 µg/mL (≈ 751 µM)
